How the values were obtained:
[1] = biological target: ALK tyrosine kinase receptor (Homo sapiens, UniProt Q9UM73); experiment: Inhibition of ALK (unknown origin)
[2] = biological target: Receptor tyrosine-protein kinase erbB-2 (Homo sapiens, UniProt P04626); experiment: Inhibition of ERBB2 (unknown origin)
Outline: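 Part of a 141-protein-kinase selectivity panel run either in house or by an outside contract lab. IC50 is reported as the average of at least two determinations.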

[3] = Clearance in cynomolgus monkey at 3 mg/kg, iv; assay type: ADME, organism-based, Macaca fascicularis; set-up: dose 3 mg/kg, route intravenous; details: in vivo
Outline: (§1)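 Single-dose PK: female athymic nude mice (10 mg/kg), female CD rats and male beagle dogs (3 mg/kg), male cynomolgus monkeys (3 mg/kg), given iv and by oral gavage. Solution in EPW (5% ethanol/45% PEG400/water), with 1:2 HCl (m/m) for mouse, rat and dog and 1:1.5 HCl (m/m) for monkey. Plasma levels followed over 24 h.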

Mus musculus [4] = experiment: In vivo inhibition of mTORC1-mediated phosphorylation of pS6 at (serine 240/244) in human MCF7 cells xenografted into athymic nude mouse at 100 mg/kg, po after 16 hrs by Western blotting analysis relative to control; assay type: functional; details: MCF7, 16 h
Outline: (§2)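 MCF-7 cells (DMEM, 10% FBS) were implanted subcutaneously at 5 × 10^6 cells in 50% cold HBSS/50% growth-factor-reduced matrigel into the hindflank of 5−8 week old female nude mice. At tumor size 40−150 mg, mice received a single oral dose of 100 mg/kg. Tumor lysates were pooled per group. Phospho-AKT (S473, T308), p70S6K (T389), S6 (S240/244) and 4E-BP1 (T37/46) were measured by Western blot normalized to α-tubulin.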

[5] = Metabolic stability in dog liver microsomes after 30 mins; assay type: ADME, Canis lupus familiaris, Microsome; details: read-out: Stability
[6] = Metabolic stability in mouse liver microsomes after 30 mins; assay type: ADME, Microsome; details: read-out: Stability
[7] = Plasma concentration in athymic mouse plasma xenografted with human MCF7 cells at 100 mg/kg, po after 8 hrs; assay type: ADME, organism-based; set-up: dose 100 mg/kg, route oral
[8] = Oral bioavailability in CD rat at 3 mg/kg; assay type: ADME, organism-based; details: in vivo
Outline: (§3)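 For single-dose PK, compound was given intravenously and by oral gavage as a solution in EPW (5% ethanol/45% PEG400/water + 1:2 HCl m/m). Doses were 10 mg/kg in female athymic nude mice and 3 mg/kg in female CD rats and male beagle dogs.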

[9] = biological target: Tyrosine-protein kinase JAK2 (Homo sapiens, UniProt O60674); experiment: Inhibition of JAK2 (unknown origin)
Sequence of Tyrosine-protein kinase JAK2 (O60674 whole entry): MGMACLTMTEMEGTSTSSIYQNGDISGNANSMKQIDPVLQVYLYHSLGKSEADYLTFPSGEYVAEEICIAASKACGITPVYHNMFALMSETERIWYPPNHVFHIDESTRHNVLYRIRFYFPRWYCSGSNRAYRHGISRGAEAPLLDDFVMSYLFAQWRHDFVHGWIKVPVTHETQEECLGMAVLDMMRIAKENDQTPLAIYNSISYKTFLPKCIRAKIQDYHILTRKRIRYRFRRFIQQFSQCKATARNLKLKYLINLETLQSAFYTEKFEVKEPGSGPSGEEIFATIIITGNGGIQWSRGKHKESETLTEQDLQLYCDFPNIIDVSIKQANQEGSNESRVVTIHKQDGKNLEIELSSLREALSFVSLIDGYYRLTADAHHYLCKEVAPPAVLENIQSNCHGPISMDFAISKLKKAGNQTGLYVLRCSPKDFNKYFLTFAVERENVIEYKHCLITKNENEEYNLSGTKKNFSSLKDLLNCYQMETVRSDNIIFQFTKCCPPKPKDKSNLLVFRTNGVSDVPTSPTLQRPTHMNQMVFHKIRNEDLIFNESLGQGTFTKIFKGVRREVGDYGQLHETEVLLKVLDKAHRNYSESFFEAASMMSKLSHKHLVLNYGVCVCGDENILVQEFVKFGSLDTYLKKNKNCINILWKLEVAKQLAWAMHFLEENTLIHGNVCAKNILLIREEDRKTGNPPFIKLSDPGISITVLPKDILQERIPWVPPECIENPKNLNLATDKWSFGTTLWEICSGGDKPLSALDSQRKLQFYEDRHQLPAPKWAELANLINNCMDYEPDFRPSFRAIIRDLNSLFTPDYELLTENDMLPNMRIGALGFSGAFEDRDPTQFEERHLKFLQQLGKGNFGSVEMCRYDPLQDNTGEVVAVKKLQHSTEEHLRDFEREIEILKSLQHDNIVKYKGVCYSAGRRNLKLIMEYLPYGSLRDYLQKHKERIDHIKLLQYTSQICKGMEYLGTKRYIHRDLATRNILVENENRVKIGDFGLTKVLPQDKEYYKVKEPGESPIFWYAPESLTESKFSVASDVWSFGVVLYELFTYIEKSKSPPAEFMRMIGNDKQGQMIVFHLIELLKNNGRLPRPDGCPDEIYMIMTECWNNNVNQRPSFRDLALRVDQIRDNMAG

Mus musculus [10] = experiment: In vivo inhibition of mTORC2-mediated phosphorylation of AKT at […] in human PC3 cells xenografted into athymic nude mouse at 100 mg/kg, po after 24 hrs by Western blotting analysis relative to control; assay type: functional; details: PC-3, 24 h
Outline: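 Human PC-3 cells were implanted subcutaneously into the hindflank of male nude mice aged 5−8 weeks, at 3 × 10^6 cells (passages 10−14, >95% viability) in ice-cold HBSS. At a tumor size of 200−500 mg, mice got one oral 100 mg/kg dose. Tumors were taken at 1, 4, 8, 16, 24 and 32 h. Lysates (n = 5 per group) were pooled, and phospho-AKT (T308) was read by Western blot, normalized to α-tubulin.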

Mus musculus [11] = experiment: In vivo inhibition of mTORC1-mediated phosphorylation of 4EBP1 at ([…]) in human MCF7 cells xenografted into athymic nude mouse at 100 mg/kg, po after 8 hrs by Western blotting analysis relative to control; assay type: functional; details: MCF7, 8 h; outline: as §2
Mus musculus [12] = experiment: In vivo inhibition of mTORC1-mediated phosphorylation of 4EBP1 at ([…]) in human MCF7 cells xenografted into athymic nude mouse at 100 mg/kg, po after 16 hrs by Western blotting analysis relative to control; assay type: functional; details: MCF7, 16 h
[13] = biological target: Phosphatidylinositol 4,5-bisphosphate 3-kinase catalytic subunit alpha isoform (Homo sapiens, UniProt P42336); experiment: Inhibition of PI3Kalpha (unknown origin)
Sequence of Phosphatidylinositol 4,5-bisphosphate 3-kinase catalytic subunit alpha isoform (P42336 whole entry, canonical isoform): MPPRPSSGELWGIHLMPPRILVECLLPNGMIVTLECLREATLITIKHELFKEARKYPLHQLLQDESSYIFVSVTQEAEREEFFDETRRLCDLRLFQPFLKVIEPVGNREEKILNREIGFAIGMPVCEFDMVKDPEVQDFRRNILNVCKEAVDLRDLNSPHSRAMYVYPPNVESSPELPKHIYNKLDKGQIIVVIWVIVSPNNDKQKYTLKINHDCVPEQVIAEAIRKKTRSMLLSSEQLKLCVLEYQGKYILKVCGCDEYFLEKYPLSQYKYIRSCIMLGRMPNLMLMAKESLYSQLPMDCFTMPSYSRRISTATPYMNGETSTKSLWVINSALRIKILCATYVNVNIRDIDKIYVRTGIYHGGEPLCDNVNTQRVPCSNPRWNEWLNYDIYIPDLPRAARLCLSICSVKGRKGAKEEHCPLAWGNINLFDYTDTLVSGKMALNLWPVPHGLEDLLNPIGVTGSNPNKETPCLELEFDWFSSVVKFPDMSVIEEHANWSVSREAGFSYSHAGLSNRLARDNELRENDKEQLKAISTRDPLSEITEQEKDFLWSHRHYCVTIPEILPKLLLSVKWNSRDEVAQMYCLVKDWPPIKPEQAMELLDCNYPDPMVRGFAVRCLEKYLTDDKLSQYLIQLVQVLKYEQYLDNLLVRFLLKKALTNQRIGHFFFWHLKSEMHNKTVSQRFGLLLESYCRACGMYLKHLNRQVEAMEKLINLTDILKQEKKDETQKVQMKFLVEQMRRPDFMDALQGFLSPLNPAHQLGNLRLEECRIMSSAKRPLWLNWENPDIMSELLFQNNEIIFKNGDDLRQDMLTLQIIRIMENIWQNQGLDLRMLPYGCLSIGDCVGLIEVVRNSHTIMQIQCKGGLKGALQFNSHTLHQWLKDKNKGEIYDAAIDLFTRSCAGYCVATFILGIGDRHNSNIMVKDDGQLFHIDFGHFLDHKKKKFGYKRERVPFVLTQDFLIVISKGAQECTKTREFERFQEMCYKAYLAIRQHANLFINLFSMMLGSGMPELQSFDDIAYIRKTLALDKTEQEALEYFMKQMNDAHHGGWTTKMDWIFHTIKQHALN
Outline: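 PI3Kα activity was read as the percentage of ATP consumed, by luciferase–luciferin chemiluminescence (Kinase-Glo). The reaction ran about 2 h at ambient temperature, with ATP consumption kept to 40–60%. Values are the mean of n ≥ 2.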

[14] = Plasma concentration in mouse at 100 mg/kg, po after 4 hrs; assay type: ADME, organism-based; set-up: dose 100 mg/kg, route oral
[15] = Clearance in CD rat at 3 mg/kg, iv; assay type: ADME, organism-based; set-up: dose 3 mg/kg, route intravenous; details: in vivo; outline: as §1
[16] = Plasma protein binding in monkey at 5 uM; assay type: ADME, cell-free, Macaca mulatta; details: rhesus monkey, read-out: PPB (converted)
[17] = Oral bioavailability in athymic nude mouse at 10 mg/kg; assay type: ADME, organism-based; details: in vivo; outline: as §3
Mus musculus [18] = experiment: In vivo inhibition of mTORC2-mediated phosphorylation of AKT at serine 473 in human MCF7 cells xenografted into athymic nude mouse at 100 mg/kg, po after 16 hrs by Western blotting analysis relative to control; assay type: functional; details: MCF7, 16 h; outline: as §2
Mus musculus [19] = experiment: In vivo inhibition of mTORC2-mediated phosphorylation of AKT at serine 473 in human MCF7 cells xenografted into athymic nude mouse at 100 mg/kg, po after 24 hrs by Western blotting analysis relative to control; assay type: functional; details: MCF7, 24 h; outline: as §2
Mus musculus [20] = experiment: In vivo inhibition of mTORC1-mediated phosphorylation of p70S6K at […] in human PC3 cells xenografted into athymic nude mouse at 100 mg/kg, po after 4 hrs by Western blotting analysis relative to control; assay type: functional; details: PC-3, 4 h
Outline: (§4)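 PC-3 cells grown in DMEM with 20% FBS were implanted subcutaneously at 3 × 10^6 cells in ice-cold HBSS into the hindflank of 5−8 week old male nude mice. At tumor size 200−500 mg, mice received a single oral dose of 100 mg/kg. Plasma and tumors were collected at 1, 4, 8, 16, 24 and 32 h. Tumor lysates from each group (n = 5) were pooled. Phospho-proteins were quantified by Western blot and normalized to α-tubulin.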

MCF7 = experiment: Antitumor activity against human MCF7 cells xenografted in athymic nude mouse at 100 mg/kg, po qd for 14 days relative to control; assay type: functional
Outline: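 Female athymic nude (NCr) mice, 5–8 weeks old, bearing subcutaneous MCF-7 tumors staged at 100–200 mg. Compound given orally qd for 14 days at 50 or 100 mg/kg as a solution/fine suspension in water with a 1:1 molar ratio of 1 N HCl. Caliper tumor mass = length × width²/2, measured twice weekly; body mass recorded daily.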

Mus musculus [21] = experiment: In vivo inhibition of mTORC1-mediated phosphorylation of p70S6K at […] in human PC3 cells xenografted into athymic nude mouse at 100 mg/kg, po after 24 hrs by Western blotting analysis relative to control; assay type: functional; details: PC-3, 24 h; outline: as §4
[22] = Plasma protein binding in rat at 5 uM; assay type: ADME, cell-free; details: read-out: PPB (converted)
Mus musculus [23] = experiment: In vivo inhibition of mTORC2-mediated phosphorylation of AKT at […] in human MCF7 cells xenografted into athymic nude mouse at 100 mg/kg, po after 1 hr by Western blotting analysis relative to control; assay type: functional; details: MCF7, 1 h; outline: as §2
Mus musculus [24] = experiment: In vivo inhibition of mTORC1-mediated phosphorylation of p70S6K at […] in human MCF7 cells xenografted into athymic nude mouse at 100 mg/kg, po after 32 hrs by Western blotting analysis relative to control; assay type: functional; details: MCF7, 32 h; outline: as §2
[25] = Metabolic stability in rat liver microsomes after 30 mins; assay type: ADME, Microsome; details: read-out: Stability

Sequence of ALK tyrosine kinase receptor (Q9UM73 whole entry): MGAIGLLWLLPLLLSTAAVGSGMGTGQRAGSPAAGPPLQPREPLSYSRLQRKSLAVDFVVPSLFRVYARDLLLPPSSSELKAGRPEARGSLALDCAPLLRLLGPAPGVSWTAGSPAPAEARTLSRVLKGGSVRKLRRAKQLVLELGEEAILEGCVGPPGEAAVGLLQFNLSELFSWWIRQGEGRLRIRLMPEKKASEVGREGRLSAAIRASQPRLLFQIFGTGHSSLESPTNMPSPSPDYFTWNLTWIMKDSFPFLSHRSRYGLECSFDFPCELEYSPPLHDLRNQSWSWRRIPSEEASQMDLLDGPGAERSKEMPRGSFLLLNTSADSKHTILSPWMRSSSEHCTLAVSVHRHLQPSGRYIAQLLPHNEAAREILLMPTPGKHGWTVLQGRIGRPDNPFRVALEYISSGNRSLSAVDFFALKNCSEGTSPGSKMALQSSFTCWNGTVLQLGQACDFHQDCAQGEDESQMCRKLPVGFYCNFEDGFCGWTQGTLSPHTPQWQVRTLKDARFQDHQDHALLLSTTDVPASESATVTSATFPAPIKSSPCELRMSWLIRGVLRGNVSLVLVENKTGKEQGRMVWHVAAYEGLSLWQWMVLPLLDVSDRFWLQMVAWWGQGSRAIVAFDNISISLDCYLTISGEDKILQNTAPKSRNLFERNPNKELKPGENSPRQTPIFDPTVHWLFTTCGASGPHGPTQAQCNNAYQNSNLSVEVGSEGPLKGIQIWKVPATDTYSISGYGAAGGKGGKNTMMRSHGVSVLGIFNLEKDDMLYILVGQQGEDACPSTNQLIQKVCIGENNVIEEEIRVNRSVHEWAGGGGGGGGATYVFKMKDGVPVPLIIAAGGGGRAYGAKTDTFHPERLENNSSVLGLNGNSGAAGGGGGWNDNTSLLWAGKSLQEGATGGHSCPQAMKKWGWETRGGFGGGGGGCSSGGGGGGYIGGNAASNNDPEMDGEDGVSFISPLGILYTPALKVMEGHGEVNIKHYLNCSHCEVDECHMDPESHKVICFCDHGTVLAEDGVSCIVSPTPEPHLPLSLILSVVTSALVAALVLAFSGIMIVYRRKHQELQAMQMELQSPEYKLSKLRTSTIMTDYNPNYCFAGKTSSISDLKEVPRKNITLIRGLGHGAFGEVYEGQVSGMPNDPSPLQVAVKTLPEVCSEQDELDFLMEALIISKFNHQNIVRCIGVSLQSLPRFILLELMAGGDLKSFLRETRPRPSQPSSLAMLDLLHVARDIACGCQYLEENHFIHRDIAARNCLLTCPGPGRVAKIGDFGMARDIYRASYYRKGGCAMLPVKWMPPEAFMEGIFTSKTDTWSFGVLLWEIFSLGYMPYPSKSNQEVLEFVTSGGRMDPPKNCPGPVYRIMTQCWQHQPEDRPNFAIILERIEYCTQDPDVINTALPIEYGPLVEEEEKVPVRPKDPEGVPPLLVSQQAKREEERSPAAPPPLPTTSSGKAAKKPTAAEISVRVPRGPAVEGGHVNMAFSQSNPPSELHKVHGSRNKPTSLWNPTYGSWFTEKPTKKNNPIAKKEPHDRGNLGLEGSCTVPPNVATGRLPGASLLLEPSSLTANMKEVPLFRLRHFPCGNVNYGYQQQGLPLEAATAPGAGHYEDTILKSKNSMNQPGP
Sequence of Receptor tyrosine-protein kinase erbB-2 (P04626 whole entry): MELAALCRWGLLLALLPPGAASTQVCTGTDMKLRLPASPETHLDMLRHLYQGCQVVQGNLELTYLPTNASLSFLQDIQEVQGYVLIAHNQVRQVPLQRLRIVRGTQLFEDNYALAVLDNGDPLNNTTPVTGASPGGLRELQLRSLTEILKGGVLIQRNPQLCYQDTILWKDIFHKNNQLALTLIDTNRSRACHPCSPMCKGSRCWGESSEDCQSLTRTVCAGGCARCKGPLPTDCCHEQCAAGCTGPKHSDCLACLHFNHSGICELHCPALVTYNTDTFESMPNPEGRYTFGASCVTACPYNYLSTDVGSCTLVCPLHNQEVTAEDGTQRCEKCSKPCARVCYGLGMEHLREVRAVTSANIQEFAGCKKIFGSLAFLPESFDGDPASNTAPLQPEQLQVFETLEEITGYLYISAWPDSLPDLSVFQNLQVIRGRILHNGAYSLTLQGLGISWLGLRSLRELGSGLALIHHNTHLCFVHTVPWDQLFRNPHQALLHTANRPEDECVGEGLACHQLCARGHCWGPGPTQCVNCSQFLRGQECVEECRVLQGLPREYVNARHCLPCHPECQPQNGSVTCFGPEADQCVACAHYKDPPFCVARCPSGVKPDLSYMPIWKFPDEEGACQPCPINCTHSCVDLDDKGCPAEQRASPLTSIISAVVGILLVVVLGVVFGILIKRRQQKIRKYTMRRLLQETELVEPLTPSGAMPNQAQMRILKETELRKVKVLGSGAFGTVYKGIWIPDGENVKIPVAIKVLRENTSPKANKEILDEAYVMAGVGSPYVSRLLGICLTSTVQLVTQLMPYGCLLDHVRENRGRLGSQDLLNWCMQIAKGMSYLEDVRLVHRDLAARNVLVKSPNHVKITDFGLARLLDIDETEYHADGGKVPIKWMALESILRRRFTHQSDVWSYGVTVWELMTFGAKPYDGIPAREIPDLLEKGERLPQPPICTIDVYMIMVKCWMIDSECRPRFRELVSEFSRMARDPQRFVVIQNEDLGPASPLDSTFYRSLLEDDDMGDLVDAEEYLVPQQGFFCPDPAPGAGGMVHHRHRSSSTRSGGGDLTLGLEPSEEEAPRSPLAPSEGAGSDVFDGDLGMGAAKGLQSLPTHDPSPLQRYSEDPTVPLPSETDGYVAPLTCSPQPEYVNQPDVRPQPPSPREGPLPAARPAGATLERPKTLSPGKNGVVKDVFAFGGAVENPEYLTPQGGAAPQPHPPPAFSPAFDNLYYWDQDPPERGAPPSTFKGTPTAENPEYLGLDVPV

IC50 [1]: > 3.5 µM
IC50 [2]: > 3.5 µM
clearance [3]: 84.2 mL/min/kg
remaining at 0.5 h [5]: 82%
remaining at 0.5 h [6]: 78%
concentration at 8 h [7]: 16.5 µM
bioavailability [8]: 25.6%
IC50 [9]: > 3.5 µM
IC50 [13]: > 3 µM
concentration at 4 h [14]: 17.8 µM
clearance [15]: 21.2 mL/min/kg
fraction unbound at 5 µM [16]: 0.1
bioavailability [17]: 31.4%
fraction unbound at 5 µM [22]: 0.15
remaining at 0.5 h [25]: 78%
Compound: Cc1c(C(=O)N2CCOc3ccc(-c4ccc(N)nc4)cc3C2)ccc(S(C)(=O)=O)c1F
inhibition in vivo at 100 mg/kg (Mus musculus [4]): 36%
inhibition in vivo at 100 mg/kg (Mus musculus [10]): 11%
inhibition in vivo at 100 mg/kg (Mus musculus [11]): 88%
inhibition in vivo at 100 mg/kg (Mus musculus [12]): 56%
inhibition in vivo at 100 mg/kg (Mus musculus [18]): 69%
inhibition in vivo at 100 mg/kg (Mus musculus [19]): -49%
inhibition in vivo at 100 mg/kg (Mus musculus [20]): 95%
Activity (MCF7): 40%
inhibition in vivo at 100 mg/kg (Mus musculus [21]): 11%
inhibition in vivo at 100 mg/kg (Mus musculus [23]): 6%
inhibition in vivo at 100 mg/kg (Mus musculus [24]): 2%

From ChEMBL document CHEMBL2331117 (J Med Chem, 2013)
